SMILES strings stand for the structures.

The nature of the test: Displacement of radioligand from AChBp by scintillation counting. In a few lines: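 Lymnaea stagnalis AChBP (Ls-AChBP), expressed from baculovirus in Sf9 insect cells and purified from medium, 1.3 ng per well. Buffer (final): 1.4 mM KH2PO4, 4.3 mM Na2HPO4, 137.0 mM NaCl, 2.7 mM KCl, 20 mM Tris, 4% DMSO, 0.05% Tween 20, pH 7.4. Incubation was 60 min, then 3 h in the dark, with label-bead complexes counted. Full IC50 curves (n=3) were converted to pKi by Cheng-Prusoff.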
Usually pKi stands for −log10 of the Ki, conventionally taken in molar units. Lower therefore signals a high Ki. Compound `Br.NCCCCC(=O)c1cccnc1` registered a negative-log Ki (pKi) of 6.09. The result for `C(=C1/CCCN=C1c1cccnc1)/c1coc2ccccc12` reads 7; that for `COc1ccc(/C=C2\CCCN=C2c2cccnc2)cc1O`, 8.46.

Compound `CC(=O)Nc1ccc(/C=C2\CCCN=C2c2cccnc2)cc1` displayed a pKi of 7.38. The result for `O=[N+]([O-])c1cccc(/C=C2\CCCN=C2c2cccnc2)c1` reads 6.29. The result for `C(=C1/CCCN=C1c1cccnc1)/c1cc2ccccc2[nH]1` reads 8.71; that for `C(=C1/CCCN=C1c1cccnc1)/c1ccccc1` [3-BENZYLIDENEANABASEINE], 7.13.

Regarding `Clc1ccc(/C=C2\CCCN=C2c2cccnc2)cc1`, the pKi worked out at 6.87. The result for `CCN(CC)c1ccc(/C=C2\CCCN=C2c2cccnc2)c(O)c1` reads 7.59; that for `COc1cc(/C=C2\CCCN=C2c2cccnc2)ccc1O`, 7.09. With `Oc1ccc(/C=C2\CCCN=C2c2cccnc2)cc1` the figure was 8.55.

Source of the values: ChEMBL document CHEMBL1177714, “Online fluorescence enhancement assay for the acetylcholine binding protein with parallel mass spectrometric identification” (J Med Chem, 2010).
